Test results published in ChEMBL document CHEMBL1128374, “Preparation and in vitro activities of ethers of [D-serine]8-cyclosporin” (J Med Chem, 1995).
Converted amounts (≈) assume the structure as drawn.

What was measured:
Format in all cases: functional
[1] = species: Mus musculus; assay: In vitro efficacy on humoral immune response by Mishell-Dutton assay (MD).
Procedure, shortened: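 Spleen lymphocytes from female OF1 mice (ca. 10 x 10^6) cultured 3 days with sheep erythrocytes (ca. 30 x 10^6) and test compound. Cells then plated on agar with fresh erythrocytes; plaques form by complement lysis. Read-out is the count of antibody-producing plaque-forming cells. Cyclosporin A run in parallel.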

[2] = species: Mus musculus; assay: In vitro efficacy to suppress lymphocyte proliferation as measured by the incorporation of a labeled precursor ([3H]- thymidine) into DNA in Mixed Lymphocyte reaction (MLR).
Procedure, shortened: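 Cells from spleens of female CBA mice aged 8–10 weeks (ca. 5 x 10^5). Compounds made up at 20 mg/mL in 9:1 (v/v) ethanol/Tween 80, then diluted in saline before adding to medium. Four concentrations per compound across 1.8–1000 ng/mL, in triplicate cultures. IC50 is the calculated concentration giving 50% inhibition of proliferation. Cyclosporin A run in parallel as control.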

[3] = species: Mus musculus; assay: In vitro inhibition of interleukin-2 (IL-2) production induced by stimulating lymphocytes derived from mouse spleens with the […]; settings: Spleen
Procedure, shortened: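 Compounds added with concanavalin A to the primary culture; supernatants collected at 48 h. IL-2 content measured by growth of IL-2-dependent CTLL cells, read as tritiated thymidine incorporation after 48 h. IC50 determined, with cyclosporin A run in parallel.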

Structure (SMILES) | IC50 [1] | IC50 [2] | IC50 [3]
C/C=C/C[C@@H](C)[C@@H](O)[C@H]1C(=O)N[C@@H](CC)C(=O)N(C)CC(=O)N(C)[C@@H](CC(C)C)C(=O)N[C@@H](C(C)C)C(=O)N(C)[C@@H](CC(C)C)C(=O)N[C@@H](C)C(=O)N[C@H](COCCNS(=O)(=O)c2cccc3c(N(C)C)cccc23)C(=O)N(C)[C@@H](CC(C)C)C(=O)N(C)[C@@H](CC(C)C)C(=O)N(C)[C@@H](C(C)C)C(=O)N1C | 0.048 µg/mL (≈ 0.0321 µM) | 0.11 µg/mL (≈ 0.0736 µM) | 0.057 µg/mL (≈ 0.0381 µM)
C/C=C/C[C@@H](C)[C@@H](O)[C@H]1C(=O)N[C@@H](CC)C(=O)N(C)CC(=O)N(C)[C@@H](CC(C)C)C(=O)N[C@@H](C(C)C)C(=O)N(C)[C@@H](CC(C)C)C(=O)N[C@@H](C)C(=O)N2CC(=O)OC[C@@H]2C(=O)N(C)[C@@H](CC(C)C)C(=O)N(C)[C@@H](CC(C)C)C(=O)N(C)[C@@H](C(C)C)C(=O)N1C | – | 0.167 µg/mL (≈ 0.133 µM) | 0.024 µg/mL (≈ 0.0191 µM)
C/C=C/C[C@@H](C)[C@@H](O)[C@H]1C(=O)N[C@@H](CC)C(=O)N(C)CC(=O)N(C)[C@@H](CC(C)C)C(=O)N[C@@H](C(C)C)C(=O)N(C)[C@@H](CC(C)C)C(=O)N[C@@H](C)C(=O)N[C@H](COCC(=O)O)C(=O)N(C)[C@@H](CC(C)C)C(=O)N(C)[C@@H](CC(C)C)C(=O)N(C)[C@@H](C(C)C)C(=O)N1C | 0.48 µg/mL (≈ 0.376 µM) | 0.44 µg/mL (≈ 0.345 µM) | 0.53 µg/mL (≈ 0.415 µM)
C/C=C/C[C@@H](C)[C@@H](O)[C@H]1C(=O)N[C@@H](CC)C(=O)N(C)CC(=O)N(C)[C@@H](CC(C)C)C(=O)N[C@@H](C(C)C)C(=O)N(C)[C@@H](CC(C)C)C(=O)N[C@@H](C)C(=O)N[C@H](COCC(=O)OC)C(=O)N(C)[C@@H](CC(C)C)C(=O)N(C)[C@@H](CC(C)C)C(=O)N(C)[C@@H](C(C)C)C(=O)N1C | 0.065 µg/mL (≈ 0.0504 µM) | 0.044 µg/mL (≈ 0.0341 µM) | –
C/C=C/C[C@@H](C)[C@@H](O)[C@H]1C(=O)N[C@@H](CC)C(=O)N(C)CC(=O)N(C)[C@@H](CC(C)C)C(=O)N[C@@H](C(C)C)C(=O)N(C)[C@@H](CC(C)C)C(=O)N[C@@H](C)C(=O)N[C@H](COCCCCO)C(=O)N(C)[C@@H](CC(C)C)C(=O)N(C)[C@@H](CC(C)C)C(=O)N(C)[C@@H](C(C)C)C(=O)N1C | 0.09 µg/mL (≈ 0.0697 µM) | 0.094 µg/mL (≈ 0.0728 µM) | –
C/C=C/C[C@@H](C)[C@@H](O)[C@H]1C(=O)N[C@@H](CC)C(=O)N(C)CC(=O)N(C)[C@@H](CC(C)C)C(=O)N[C@@H](C(C)C)C(=O)N(C)[C@@H](CC(C)C)C(=O)N[C@@H](C)C(=O)N[C@H](COC/C=C/CBr)C(=O)N(C)[C@@H](CC(C)C)C(=O)N(C)[C@@H](CC(C)C)C(=O)N(C)[C@@H](C(C)C)C(=O)N1C | 0.24 µg/mL (≈ 0.178 µM) | 0.09 µg/mL (≈ 0.0666 µM) | –
C/C=C/C[C@@H](C)[C@@H](O)[C@H]1C(=O)N[C@@H](CC)C(=O)N(C)CC(=O)N(C)[C@@H](CC(C)C)C(=O)N[C@@H](C(C)C)C(=O)N(C)[C@@H](CC(C)C)C(=O)N[C@@H](C)C(=O)N[C@H](COCCOS(=O)(=O)c2ccc(C)cc2)C(=O)N(C)[C@@H](CC(C)C)C(=O)N(C)[C@@H](CC(C)C)C(=O)N(C)[C@@H](C(C)C)C(=O)N1C | – | 0.05 µg/mL (≈ 0.0353 µM) | 0.014 µg/mL (≈ 0.00988 µM)
C/C=C/C[C@@H](C)[C@@H](O)[C@H]1C(=O)N[C@@H](CC)C(=O)N(C)CC(=O)N(C)[C@@H](CC(C)C)C(=O)N[C@@H](C(C)C)C(=O)N(C)[C@@H](CC(C)C)C(=O)N[C@@H](C)C(=O)N[C@H](COC/C=C/COC(C)=O)C(=O)N(C)[C@@H](CC(C)C)C(=O)N(C)[C@@H](CC(C)C)C(=O)N(C)[C@@H](C(C)C)C(=O)N1C | 0.04 µg/mL (≈ 0.0301 µM) | 0.04 µg/mL (≈ 0.0301 µM) | –
C=C(COC[C@H]1NC(=O)[C@H](C)NC(=O)[C@H](CC(C)C)N(C)C(=O)[C@H](C(C)C)NC(=O)[C@H](CC(C)C)N(C)C(=O)CN(C)C(=O)[C@H](CC)NC(=O)[C@H]([C@H](O)[C@H](C)C/C=C/C)N(C)C(=O)[C@H](C(C)C)N(C)C(=O)[C@H](CC(C)C)N(C)C(=O)[C@H](CC(C)C)N(C)C1=O)C(=O)OC | 0.016 µg/mL (≈ 0.0122 µM) | 0.04 µg/mL (≈ 0.0304 µM) | 0.1 µg/mL (≈ 0.0759 µM)
C/C=C/C[C@@H](C)[C@@H](O)[C@H]1C(=O)N[C@@H](CC)C(=O)N(C)CC(=O)N(C)[C@@H](CC(C)C)C(=O)N[C@@H](C(C)C)C(=O)N(C)[C@@H](CC(C)C)C(=O)N[C@@H](C)C(=O)N[C@H](COCCC2OCCO2)C(=O)N(C)[C@@H](CC(C)C)C(=O)N(C)[C@@H](CC(C)C)C(=O)N(C)[C@@H](C(C)C)C(=O)N1C | 0.105 µg/mL (≈ 0.0796 µM) | 0.117 µg/mL (≈ 0.0887 µM) | 0.086 µg/mL (≈ 0.0652 µM)
C/C=C/C[C@@H](C)[C@@H](O)[C@H]1C(=O)N[C@@H](CC)C(=O)N(C)CC(=O)N(C)[C@@H](CC(C)C)C(=O)N[C@@H](C(C)C)C(=O)N(C)[C@@H](CC(C)C)C(=O)N[C@@H](C)C(=O)N[C@H](COCCOCCOCC(=O)OC(C)C)C(=O)N(C)[C@@H](CC(C)C)C(=O)N(C)[C@@H](CC(C)C)C(=O)N(C)[C@@H](C(C)C)C(=O)N1C | 0.53 µg/mL (≈ 0.377 µM) | 0.35 µg/mL (≈ 0.249 µM) | –
